Assay outcomes deposited in PubChem BioAssay by Broad Institute.
E-selectin induc: induces E-selectin expression in human endothelial cells; HUVEC E-selectin immunofluorescence imaging; normalized: neutral wells 0, TNF-alpha wells 100; activation, % at 7.58 µM; AID 686992; P16581; actives 0.37% (n = 260,000);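 active = mean E-selectin-positive cell signal at least 10% of the positive control, reached in at least 60% of replicates, without over 20% cell loss; inconclusive = no rule given, readout overlaps actives, possibly toxicity-flagged; inactive = the rest, including those meeting only one limit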
Target sequence (P16581 whole entry, looked up): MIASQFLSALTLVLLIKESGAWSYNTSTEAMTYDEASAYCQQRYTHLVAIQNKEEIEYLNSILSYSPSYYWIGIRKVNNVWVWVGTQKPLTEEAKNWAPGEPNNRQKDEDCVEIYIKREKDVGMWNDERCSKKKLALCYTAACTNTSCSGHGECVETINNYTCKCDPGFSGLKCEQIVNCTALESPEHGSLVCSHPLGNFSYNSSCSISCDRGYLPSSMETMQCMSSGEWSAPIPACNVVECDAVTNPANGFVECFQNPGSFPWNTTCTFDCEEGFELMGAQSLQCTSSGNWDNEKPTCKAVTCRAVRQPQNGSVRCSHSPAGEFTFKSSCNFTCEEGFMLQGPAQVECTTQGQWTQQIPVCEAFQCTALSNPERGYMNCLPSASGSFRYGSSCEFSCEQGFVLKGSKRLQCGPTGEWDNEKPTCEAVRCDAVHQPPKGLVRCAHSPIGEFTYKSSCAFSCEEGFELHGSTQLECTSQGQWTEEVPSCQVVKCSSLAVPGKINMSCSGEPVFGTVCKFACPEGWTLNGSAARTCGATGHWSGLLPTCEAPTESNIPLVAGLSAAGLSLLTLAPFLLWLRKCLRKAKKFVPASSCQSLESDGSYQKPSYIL
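Read-out: % PE-positive cells | Test system: HUVEC | Doses: One compound dose added by pin transfer | Buffer or medium: EGM-2 over gelatin coat | Signal: Immunofluorescence imaging | Benchmarks: TNF-alpha, DMSO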
FN deposit inh: fibronectin deposition inhibition. AH1F fibroblasts, Alexa488-fibronectin deposition fluorescence, overnight. actives 0.086% (n = 350,000). inhibition, % at 12.6 µM;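 active = mean inhibition across replicates of 30% or more, regardless of how many single replicates reach that level; inconclusive = mean under 30% yet at least half of replicates reach 30%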;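 note: positive control wells lacked labelled fibronectin entirely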
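material = AH1F fibroblast monolayer depositing Alexa488-labelled fibronectin into matrix | amount = 10000 AH1F cells/well | buffer or medium = DMEM plus 2% serum, read in PBS | incubation = 1 h cell adhesion before compound, then overnight fibronectin incubation | detection = fluorescence at 485 nm excitation, 525 nm emission | evaluation = percent inhibition as loss of matrix-bound fibronectin fluorescence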
Ecoli rRNA inh: inhibitors of bacterial rRNA selective over humanized ribosomes | E. coli WT GFP vs humanized-ribosome RFP mutants, fluorescence, 24 h; hits give low values; DMSO median 0, no signal -100 | GFP signal change (wild-type ribosome), % (test concentration not listed) | actives 1.6% (n = 350,000);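 active = significant combined selectivity score with lowered wild-type GFP, culture density cut under 30%, mutant RFP and density less affected; inactive = any of these conditions unmet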
SIRT5 inh: sirtuin-5 (human) deacylase inhibition | Q9NXA8 | Purified SirT5, succinyl-peptide AMC, trypsin-coupled fluorescence | inhibition, % at 15 µM | actives 1.1% (n = 330,000) | AID 652115; in the data active = inhibition above about 15%; inconclusive = no clear call, values can overlap the other calls
C2C12 statin: protects C2C12 myotubes from simvastatin toxicity. ATP luminescence, 48 h; scaled: DMSO 0, geranylgeraniol control 100. rescue of ATP level, % at 7.49 µM. actives 0.78% (n = 330,000);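 active = mean ATP rescue above about 67%, or every replicate alone reaching that limit, limit read from the data, passing the limit was not always enough; inconclusive = no clear call, values can overlap the other calls; inactive = mean under the limit and some replicate under it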;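 note: myotubes were challenged with 10 µM simvastatin during compound exposure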
FGF22 binding: shifts melting point of recombinant human FGF22 | Q9HCT0 | recombinant FGF22 thermal shift, SYPRO orange fluorescence; percent of sucrose octasulfate shift, DMSO zero | activity (Tm shift, normalised), % at 9.99 µM | actives 1.5% (n = 340,000);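 active = mean Tm shift, scaled 0 neutral to 100 positive control, at about 1.3% or above, every replicate too, limit read from the data; inconclusive = no clear call, values can overlap the other calls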
Target sequence (Q9HCT0 whole entry, looked up): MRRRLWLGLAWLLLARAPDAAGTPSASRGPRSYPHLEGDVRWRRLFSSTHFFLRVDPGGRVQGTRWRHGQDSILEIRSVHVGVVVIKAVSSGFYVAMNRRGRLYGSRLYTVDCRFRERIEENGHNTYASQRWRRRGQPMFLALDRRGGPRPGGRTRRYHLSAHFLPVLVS
AID977621: growth inhibition of wild-type GFP E. coli, dose response, H69 mutant RFP, cherry-pick. activity change, negative = inhibition at 50 µM. AID 977621. E. coli wild-type GFP strain growth, fluorescence, 24 h. shares compounds with Ecoli rRNA inh. 1,900 tested, under 10 active;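 active = Wild-type ribosome reporter drop at least double the humanized mutant ribosome reporter drop, growth loss under a set limit; inconclusive = no clear call, values can overlap the other calls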;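 note: wild-type GFP and H69 mutant RFP strains grown together 50/50 in each well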
AID977628: E. coli growth inhibition, wild-type GFP versus h24 humanized RFP strain, dose response, h24 mutant RFP vs wild-type GFP, cherry-pick; AID 977628; E. coli WT GFP strain growth, fluorescence, 24 h; activity change, negative = inhibition at 50 µM; shares compounds with Ecoli rRNA inh; 1,900 tested, under 10 active;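 active = compound lowering the normal-ribosome reporter at least twice as much as the humanized-ribosome reporter, growth loss under a set limit; inconclusive = no clear call, values can overlap the other calls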;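 note: wild-type GFP and h24 humanized RFP strains co-cultured 1 to 1 per well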
The depositor's hits bear a star; ? = inconclusive; · = no result given. Hits are enriched below; roughly 4% of the tested compounds scored in any of these assays.

SMILES | E-selectin induc | FN deposit inh | Ecoli rRNA inh | SIRT5 inh | C2C12 statin | FGF22 binding | AID977621 | AID977628
O=C(CC1C(=O)NCCN1CC1CCCCC1)NCc1ccc(F)cc1F (stereo not given) | · | -8.7 | -20.1* | -1.4 | 1.0 | 0.1 | 10.4 | ?
CC(C)CNC(=O)c1cccc(NC(=O)C(C)Oc2ccccc2)c1 (stereo not given) | · | -5.9 | -24.2* | 1.7 | · | 42.0 | -15.6 | -11.9
C[C@@H]1CCCCO[C@H](CN(C)CC2CC2)[C@H](C)CN([C@@H](C)CO)C(=O)c2cc(NS(=O)(=O)c3cccs3)ccc2O1 | 0.1 | · | 0.7 | 4.8 | · | 0.1 | · | ·
CC(=O)N1CCOc2ccc(S(=O)(=O)N(C)c3ccc(C)cc3)cc21 | · | -3.8 | -21.4* | -1.4 | 4.0 | 0.1 | -13.1 | ·
O=C(CN1CCOCC1)N1CCCCN2[C@H](CO)[C@H](c3ccc(C#Cc4ccccc4)cc3)[C@H]2C1 | -0.2 | · | 0.1 | 1.8 | · | -0.5 | · | ·
O=C(Nc1ccc2c(c1)OCCO2)C(c1ccnc2ccccc12)N1CCN(c2ccc(C(F)(F)F)cn2)CC1 (stereo not given) | 0.2 | 2.8 | 16.6 | -2.3 | 12.3 | 0.1 | · | ·
Cc1cc(C)cc(NC(=O)c2cccc(NC(=O)c3ccco3)c2)c1 | -0.1 | -8.2 | -24.1* | -4.1 | · | 0.5 | -24.5 | ·
CO[C@@H]1CN(C)C(=O)c2cc(NS(=O)(=O)c3ccc(Oc4ccccc4)cc3)ccc2OC[C@@H](C)NC[C@@H]1C | -0.4 | 1.9 | -3.1 | 3.6 | -5.2 | -0.2 | · | ·
Cc1cc(NC(=O)CS(=O)(=O)c2cn(Cc3ccccc3Cl)c3ccccc23)no1 | · | 0.1 | · | · | -7.2 | · | · | ·
O/N=C/c1ccccc1Oc1ccc(Cl)cc1 | · | · | -29.6 | -2.4 | · | 1.1 | · | ·
CO[C@@H]1CN(C)C(=O)c2ccc(NC(=O)c3cnccn3)cc2OC[C@@H](C)N(C(=O)C2CC2)C[C@@H]1C | -0.4 | · | 1.1 | -0.9 | 0.5 | 0.0 | · | ·
CCN(CC)CCN(C(=O)c1ccc2c(c1)CCCC2)c1nc2ccc(F)cc2s1 | · | -0.4 | -23.4* | -6.0 | -2.3 | 0.2 | -12.7 | ·
CCOc1ccc(NC(=O)CC2C(=O)N(c3ccccc3)C(=S)N2Cc2ccccn2)cc1 (stereo not given) | · | -7.1 | · | · | -2.2 | · | · | ·
CCNC(=O)C1(C)CCCN(Cc2cccc3ccccc23)C1 (stereo not given) | 0.9 | -1.6 | -22.8* | -5.8 | -3.2 | -0.3 | · | ?
CCN(CC)CCOC(=O)/C=C/c1ccccc1 | · | 8.2 | 8.8 | 0.5 | · | -0.2 | · | ·
COc1ccc(C2CC(=O)Oc3cc(C)cc(C)c32)cc1 (stereo not given) | · | · | -23.9* | -3.2 | -11.5 | -0.2 | 3.89 | -5.41
O=[N+]([O-])c1ccc(O)c(/C=N/NC(=S)Nc2ccc(Cl)cc2Cl)c1 | · | 5.7 | -15.3 | -1.0 | · | 0.2 | · | ·
CC(C)Sc1nc2c(c(=O)[nH]c(=O)n2C)n1Cc1ccccc1 | · | 5.6 | -1.9 | -2.8 | 9.7 | 0.3 | · | ·
CCn1ncc(Br)c1C(=O)Nc1ccc2c(c1)OCCO2 | 8.7 | -4.3 | -20.9* | 1.6 | · | 0.1 | · | -9.95
C(=C/c1nccc2c1[nH]c1ccccc12)/c1ccc2c(c1)OCO2 | 20.0 | -5.5 | -37.3* | -3.2 | · | 0.1 | 12.3 | -2.17
CC(C)NC(=O)N(C)C[C@H]1Oc2ccc(NS(=O)(=O)c3ccccc3)cc2CC(=O)N([C@@H](C)CO)C[C@@H]1C | -0.2 | · | 1.1 | · | 15.8 | · | · | ·
COC(=O)c1ccc(CSc2nc3ccccc3s2)o1 | · | · | -32.7* | -1.0 | -5.5 | 0.0 | 11.1 | -2.88
Nc1ncncc1-c1ccc2ccccc2c1 | 0.0 | 2.8 | -31.5* | -2.3 | -7.1 | -0.2 | -14.4 | ?
C[C@@H]1CN([C@@H](C)CO)S(=O)(=O)c2ccc(C#Cc3ccccn3)cc2O[C@H]1CN(C)Cc1ccccc1 | 0.1 | -2.7 | -6.8 | 1.1 | -62.2 | -0.4 | · | ·
Cc1ccc(NC(=O)c2ccc([N+](=O)[O-])s2)cc1S(=O)(=O)N1CCOCC1 | · | 2.3 | -40.0* | -6.2 | 29.0 | -0.1 | ? | -11.6
SMILES | E-selectin induc | FN deposit inh | Ecoli rRNA inh | SIRT5 inh | C2C12 statin | FGF22 binding | AID977621 | AID977628
COc1ccc(CC(=O)NCc2csc(-c3cccs3)n2)cc1OC | · | -0.7 | -20.5* | -6.4 | · | 0.0 | -4.91 | ·
Cc1cc(CNC(=O)c2cc(-c3ccccc3)nc3ccccc23)nn1C | · | · | -23.9* | -1.8 | · | 0.1 | -7.07 | -14.4
O=C(Nc1ccc(Nc2ccccc2)cc1)c1c(Cl)cccc1Cl | · | 0.2 | -34.5* | 2.8 | -39.6 | 0.0 | -15.8 | ·
CCN(Cc1ccccc1)S(=O)(=O)c1ccc(OC)c2ncccc12 | ? | -7.9 | -24.6 | -3.7 | · | 0.2 | · | ·
CO[C@@H]1CN(C)C(=O)c2ccc(NC(=O)Nc3c(C)noc3C)cc2OC[C@@H](C)N(C)C[C@@H]1C | -0.5 | · | 2.7 | 2.7 | 1.6 | -0.1 | · | ·
C[C@H](CO)N1C[C@H](C)[C@@H](CN(C)CC2CC2)Oc2ccc(NS(=O)(=O)c3cn(C)cn3)cc2C1=O | -0.3 | · | 6.0 | · | -24.9 | -0.1 | · | ·
C[C@H](CO)N1C[C@H](C)[C@H](CN(C)C)OCCCC[C@H](C)Oc2ccc(NC(=O)Cc3ccccc3)cc2C1=O | -0.1 | · | 3.3 | -2.7 | 6.7 | 0.1 | · | ·
Cc1cc(NC(=O)CS(=O)(=O)c2cn(Cc3cccc(Br)c3)c3ccccc23)no1 | 0.3 | 7.8 | -21.4* | -0.9 | 4.0 | 0.0 | -15.2 | ·
Cc1ccc(C2NC(c3ccc(C)cc3)C(C)C(=O)C2C)cc1 (stereo not given) | 0.3 | -8.5 | -27.4* | 1.7 | · | 0.1 | -10.8 | -5.21
C[C@H](CO)N1C[C@H](C)[C@@H](CN(C)C(=O)NC2CCCCC2)Oc2ncc(C#CCN(C)C)cc2C1=O | 0.2 | 0.5 | -3.8 | 1.5 | 16.0 | 0.0 | · | ·
CCOC(=O)C(C)Sc1nc(N2CCOCC2)c2c(c1C#N)CC(C)(C)OC2 (stereo not given) | -0.1 | 5.5 | -28.6* | 0.4 | · | 0.1 | -10.8 | -10.3
O=C(Nc1ccc(OCC(=O)N2CCC(Cc3ccccc3)CC2)cc1)c1ccco1 | · | -3.6 | · | · | 5.6 | · | · | ·
O=C(Cc1n[nH]c(=O)c2ccccc12)N1CCN(c2ccc(F)cc2)CC1 | 0.5 | 7.5 | 4.0 | · | · | 0.1 | · | ·
CC(C)C#Cc1cnc2c(c1)C(=O)N([C@H](C)CO)C[C@H](C)[C@@H](CN(C)C(=O)c1cnccn1)O2 | 0.0 | -4.2 | 6.3 | 5.7 | 12.4 | 0.7 | · | ·
